Mdm2 MdmX PPI: inhibitors of human Mdm2-MdmX association, primary screen, cell-based, luminescence, split luciferase, SaOS-2, uHTS; AID 485346, 2010; SaOS-2 split-luciferase Mdm2/MdmX complementation; 330,000 compounds, 3% hits; Protein Mdm4 (Homo sapiens) + E3 ubiquitin-protein ligase Mdm2 (Homo sapiens), …; inhibition, % at 8 µM;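 active = inhibition of at least 50% at 8 µM in the primary screen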
SKKanGAS inh: S. pyogenes SKKanGAS growth inhibitors in kanamycin, primary screen, streptokinase expression inhibitor project, SKKanGAS strain, BacTiter-Glo luminescence | 6 h | inhibition, % at 7.5 µM | 300,000 compounds, 1.3% hits | AID 1662, 2009;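 active = mean replicate score, as percent of positive control median, at least 50; inconclusive = mean below 50 but one replicate at or above 50; inactive = mean and every replicate below 50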;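 note: strain carries kanamycin resistance gene driven by streptokinase promoter and grows in 40 µg/ml kanamycin; loss of luminescence reflects streptokinase promoter inhibition or plain growth inhibition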
Calb FLC: C. albicans growth inhibition with fluconazole, primary screen, CaCi-2 strain, Alamar Blue fluorescence | C. albicans CaCi-2 (fluconazole-resistant clinical isolate) + fluconazole, 48 h | growth inhibition, % (no concentration beside the values) | 300,000 compounds, 0.57% hits;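 active = growth inhibition above about 58% in most replicates, limit read from the data, passing the limit was not always enough; inconclusive = exactly half the replicates above a set limit; inactive = most replicates below a set limit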;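 note: all wells also contain fluconazole at 8 µg/ml as a sub-toxic cotreatment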
T cruzi inh: inhibitors of intracellular T. cruzi growth, primary screen, luminescence, NIH3T3 host cells; T. cruzi beta-gal in NIH3T3, 90 h; inhibition, % (concentration not given with the values); 300,000 compounds, 1.4% hits; AID 1885, 2009;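 active = mean inhibition across valid replicates above about 55%, limit read from the data; inconclusive = mean below that limit but half or more replicates reach it; inactive = mean below it, under half of replicates reach it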;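 note: signal also drops with host cell toxicity which is not excluded here; higher percent means less beta-gal luminescence so fewer parasites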
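assay system = mouse NIH/3T3 fibroblasts infected with β-gal-expressing T. cruzi Tulahuen C4 | input = 5,000 NIH/3T3 host cells per well | buffer or medium = DMEM plus 2% FBS | timing = 3 h host attachment, then at least 90 h co-culture | measured by = GalScreen luminescence, 60 min | evaluation = luminescence reflecting intracellular parasite burden, expressed as percent inhibition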
Beta cell apopt: inhibitors of cytokine-induced beta cell apoptosis, primary screen, luminescence. protection from apoptosis, % (test concentration not listed). 300,000 compounds, 0.8% hits. INS-1E cytokine-induced death, ATP luminescence, 48 h; percent of positive-control rescue, neutral wells zero;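 active = Every replicate reaches about 75%, or at least half do and their mean reaches it too, limit read from the data; inconclusive = At least half of replicates reach the limit but their mean does not; inactive = Under half of replicates reach the limit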;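 note: higher means more ATP so stronger rescue from cytokine killing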
CSC inhib: cancer stem cell viability inhibitors, primary screen, luminescence. inhibition, % at 7.5 µM. cancer stem cell-like cells viability. 300,000 compounds, 1.1% hits; in the data active = inhibition above about 75%; inconclusive = no clear call, values can overlap the other calls; tested in HMLE shEcad cells
Large screens that a line does not name were inactive. Rows were chosen to be rich in hits. Some 5.7% of all compounds tested hit in one or more screens of this group.

CCCCn1c(N)c(N(CC)C(=O)c2cc(CC)c(C)s2)c(=O)[nH]c1=O	none
CC(=O)C1=C(C)NC(SCC(=O)c2ccc(Cl)c(Cl)c2)=C(C#N)C1c1ccco1 (stereo not given)	SKKanGAS inh 56, Beta cell apopt 100, CSC inhib 157
COc1cc(C(=O)NC(=S)Nc2ccc(Cc3ccncc3)cc2)cc(OC)c1OC	SKKanGAS inh 51
NC(=S)N/N=C1\c2ccccc2-c2c(C(=O)O)cccc21	none
COc1cccc(/C=N/NC(=O)c2ccc(=O)n(C)c2)c1O	Calb FLC inconclusive (no result: CSC inhib)
COc1cccc(S(=O)(=O)NCc2ccc(C(=O)Nc3ccc(Cl)cc3)cc2)c1	CSC inhib inconclusive
O=C(Nc1cc(Sc2ccccn2)cc([N+](=O)[O-])c1)c1cccc(F)c1	Beta cell apopt 83.5
CCn1c(CNC(=O)c2ccccc2Br)nnc1SCC(=O)Nc1nncs1	none (no result: CSC inhib)
N#Cc1c(NC(=O)c2nc3ncccn3n2)sc2c1CCCCC2	Calb FLC 95 (no result: SKKanGAS inh, T cruzi inh)
O=C(COC(=O)COc1ccccc1)NC1CCS(=O)(=O)C1 (stereo not given)	none (no result: SKKanGAS inh, Calb FLC, T cruzi inh)
Cc1cccc(-c2cc(C(=O)Nc3ccc4c(c3)OCCO4)c3ccccc3n2)c1	none
CCn1c(SCc2ccc(F)cc2)nc2ccccc2c1=O	SKKanGAS inh 51
Cc1ccccc1NS(=O)(=O)c1ccc(C(=O)NN2CCCCC2)cc1	none
O=[N+]([O-])c1cc(Cl)c2cccnc2c1O	SKKanGAS inh 83.4, Calb FLC 101.6, CSC inhib 97.6
OCCNCC(O)Cn1c2ccccc2c2ccccc21 (stereo not given)	none
COc1ccc(N2CCN(Cc3nc4scc(-c5ccccc5)c4c(=O)[nH]3)CC2)cc1	none
C(=N\Nc1nc(N2CCCCCC2)nc(N2CCCCCC2)n1)/c1ccccc1	SKKanGAS inh 69 (no result: CSC inhib)
c1ccc(N2CCN(c3nc(NCc4ccco4)c4ccccc4n3)CC2)cc1	T cruzi inh 55
CCOC(=O)Nc1ccc2c(c1)Nc1ccccc1S2	T cruzi inh 63
O=C(Nc1ccncc1)Nc1ccc(Br)cc1Cl	T cruzi inh 56
COc1ccc(NC(=O)COc2ccc(N(C)S(=O)(=O)c3ccc(Cl)cc3)cc2)cc1OC	none (no result: CSC inhib)
CCCCc1oc2ccccc2c1C(=O)c1cc(I)c(OCCN(CC)CC)c(I)c1	SKKanGAS inh 106, CSC inhib 89 (no result: Calb FLC)
Cc1cc(NCc2ccccn2)n2ncc(-c3ccc(Cl)cc3)c2n1	SKKanGAS inh 82.2
C[C@@H](O)[C@H]1C(=O)N2C(C(=O)O)=C(S[C@@H]3CN[C@H](C(=O)N(C)C)C3)[C@H](C)[C@H]12	SKKanGAS inh 110 (no result: Mdm2 MdmX PPI, Calb FLC)
CCOc1ccccc1CN1CCCC(CNC(=O)Cc2ccc(OC)cc2)C1 (stereo not given)	T cruzi inh 58.8
CCOc1ccc(S(=O)(=O)N2CCN(CN3C(=O)CC4(CCCC4)C3=O)CC2)cc1	none (no result: SKKanGAS inh, Calb FLC, T cruzi inh, Beta cell apopt, CSC inhib)
Cc1cc(C(=O)OCC(=O)N(C)c2ccccc2)c(C)o1	none (no result: SKKanGAS inh, Calb FLC, T cruzi inh)
COc1cccc(OC)c1NC(=O)c1nc2c(nnn2Cc2ccccc2Cl)c(=O)[nH]1	none
COc1ccc(C(=O)N/C(=C\c2cccc3ccccc23)C(=O)N2CCN(C)CC2)cc1	none (no result: SKKanGAS inh, Calb FLC, T cruzi inh, CSC inhib)
O=C(NCC(=O)N1CCN(Cc2ccccc2)CC1)c1cc(Cl)cc([N+](=O)[O-])c1	none (no result: SKKanGAS inh, Calb FLC, T cruzi inh)
O=C(COc1cc2oc(=O)c3c(c2cc1Cl)CCC3)NCCCN1CCCC1=O	none
COc1ccc2nc(NC(=O)CC3Oc4ccccc4NC3=O)sc2c1 (stereo not given)	none
OCCNc1nc(-c2ccccc2)c2cc(Br)ccc2n1	none
Cc1ccc(C(=O)CSc2nc(-c3ccccc3)ccc2C#N)cc1	T cruzi inh inconclusive, CSC inhib 84.4
CCCCCCCCC(=O)NNC(=O)c1c(O)c2ccccc2n(CCC)c1=O	SKKanGAS inh 116.7
Cc1ccccc1NC(=O)c1cccc(NC(=O)c2ccco2)c1	none (no result: Beta cell apopt)
COc1ccc(C2=NOC(Cn3nc(C(=O)NCc4ccccc4OC)cc3-c3ccccc3)C2)cc1 (stereo not given)	none
COc1ccc(Br)cc1C(=O)Nc1ccc(Cc2ccncc2)cc1	T cruzi inh 73
O=C(Nc1cc(Sc2nc3ccccc3s2)cc([N+](=O)[O-])c1)c1ccccc1	T cruzi inh 56.0
